How the values were obtained:
PBMC [1] = assay: Cellular uptake in human PBMC at 10 uM after 24 hrs by MS/MS analysis; assay type: ADME, cell-based
Method in brief: (§1)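 Human PBMCs, unstimulated or PHA/IL-2-stimulated, at 2 × 10^6 cells/ml in RPMI 1640 with 15% FBS, exposed 24 h at 37°C to final 0.01, 0.1, 1.0 or 10 μM of the prodrug, or 1.0 or 10 μM tenofovir. After cold saline washes the cells were counted and 1 × 10^7-cell pellets made. TFV, TFV-MP and TFV-PP were measured by ion-pairing LC with positive-ion electrospray MS as pmol/10^6 cells.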

PBMC [2] = assay: Cellular uptake in PHA/IL-2-stimulated human PBMC at 1 uM after 24 hrs by MS/MS analysis; assay type: ADME, cell-based; conditions: BLD = below limit of detection
Method in brief: (§2)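 PHA-stimulated (4 μg/ml PHA, 48 to 72 h; 20 U/ml rhIL-2) human PBMCs at 2 × 10^6 cells/ml in RPMI 1640 with 15% FBS, given tenofovir or prodrug (final 0.01 to 10 μM) for 24 h at 37°C. Cells washed three times in cold 0.9% NaCl, counted, and 1 × 10^7 cell aliquots pelleted. TFV, TFV-MP and TFV-PP were separated by ion-pairing reverse-phase LC and detected by positive-ion electrospray MS. Output is pmol per 10^6 cells.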

PBMC [3] = assay: Cellular uptake in human PBMC at 1 uM after 24 hrs by MS/MS analysis; assay type: ADME, cell-based; method in brief: as §1
[4] = test system: Human immunodeficiency virus 1; assay: Antiviral activity against HIV1 subtype B isolate 92BR014 infected in human PBMC after 48 to 72 hrs by MTS assay; assay type: functional, organism-based; conditions: Human immunodeficiency virus 1, isolate 92BR014
Method in brief: (§3)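 Fresh donor PBMCs, HIV- and HBV-seronegative, were stimulated with 4 μg/ml PHA for 48 to 72 h and kept on 20 U/ml rhIL-2. Cells pooled from at least two donors were seeded at 5 × 10^4 per well and infected at MOI ~0.1. Nine compound concentrations were run in triplicate wells for 7 days.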

PBMC [5] = assay: Cellular uptake in human PBMC at 0.01 uM assessed as TFV-diphosphate after 24 hrs by MS/MS analysis; assay type: ADME, cell-based; method in brief: as §1
PBMC [6] = assay: Cellular uptake in PHA/IL-2-stimulated human PBMC at 0.01 uM assessed as TFV-monophosphate after 24 hrs by MS/MS analysis; assay type: ADME, cell-based; conditions: BLD = below limit of detection
Method in brief: (§4)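 PHA/IL-2-stimulated PBMCs at 2 × 10^6 cells/ml (5 × 10^7 per flask) were exposed for 24 h at 37°C. Cells were washed three times in cold 0.9% NaCl and counted by trypan blue. Aliquots of 1 × 10^7 cells were pelleted. TFV, TFV-MP and TFV-PP were separated by ion-pairing reverse-phase gradient LC and detected by positive electrospray. Results are given as pmol/10^6 cells.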

[7] = test system: Human immunodeficiency virus 1; assay: Antiviral activity against HIV1 group O isolate BCF01 infected in human PBMC after 48 to 72 hrs by MTS assay; assay type: functional, organism-based; conditions: Human immunodeficiency virus 1, isolate BCF01; method in brief: as §3
[8] = test system: Human immunodeficiency virus 1; assay: Antiviral activity against HIV1 group O isolate BCF03 infected in human PBMC after 48 to 72 hrs by MTS assay; assay type: functional, organism-based; conditions: Human immunodeficiency virus 1, isolate BCF03; method in brief: as §3
[9] = test system: Human immunodeficiency virus 1; assay: Antiviral activity against HIV1 isolate JR-CSF infected in human PBMC after 48 to 72 hrs by MTS assay in presence of 20% human serum; assay type: functional; conditions: Human immunodeficiency virus 1, JRCSF ISOLATE
Method in brief: (§5)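 This is the PHA/IL-2 PBMC assay run with JR-CSF preincubated with 8 × 10^6 pooled cells for 1 h at 37°C. Cells were then spinoculated at 200 × g for 1 h and held 2 h more. Infected cells (2.5 × 10^4) were added, without virus washout, to wells holding uninfected PBMCs and compound. Medium had 15% FBS, plus 0, 10, 15, 20 or 30% human serum.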

[10] = test system: Human immunodeficiency virus 1; assay: Antiviral activity against HIV1 subtype B isolate Ba-L infected in human MDM […] by MTS assay; assay type: functional, organism-based; conditions: Human immunodeficiency virus 1, isolate Ba-L
PBMC [11] = assay: Cellular uptake in PHA/IL-2-stimulated human PBMC at 0.1 uM assessed as TFV-diphosphate after 24 hrs by MS/MS analysis; assay type: ADME, cell-based; method in brief: as §4
PBMC [12] = assay: Cellular uptake in human PBMC at 1 uM assessed as TFV level after 24 hrs by MS/MS analysis; assay type: ADME, cell-based; method in brief: as §1
[13] = test system: Human immunodeficiency virus 1; assay: Antiviral activity against HIV1 isolate JR-CSF infected in human PBMC after 48 to 72 hrs by MTS assay in presence of 100% human serum; assay type: functional; conditions: Human immunodeficiency virus 1, JRCSF ISOLATE
Method in brief: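 The value is an estimate for 100% human serum, extrapolated from JR-CSF EC50s measured in PHA/IL-2 PBMCs. Those assays used a virus preincubation/spinoculation step and contained 0 to 30% human serum on top of 15% FBS.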

[14] = test system: Human immunodeficiency virus 1; assay: Antiviral activity against HIV1 subtype B isolate ADA infected in human PBMC after 48 to 72 hrs by MTS assay; assay type: functional, organism-based; conditions: Human immunodeficiency virus 1, isolate ADA; method in brief: as §3
PBMC [15] = assay: Cellular uptake in human PBMC at 0.1 uM assessed as TFV level after 24 hrs by MS/MS analysis; assay type: ADME, cell-based; method in brief: as §1
[16] = test system: Human immunodeficiency virus 1; assay: Antiviral activity against HIV1 isolate JR-CSF infected in human PBMC after 48 to 72 hrs by MTS assay in presence of 10% human serum; assay type: functional; conditions: Human immunodeficiency virus 1, JRCSF ISOLATE; method in brief: as §5
PBMC [17] = assay: Cellular uptake in human PBMC at 0.1 uM assessed as TFV-monophosphate after 24 hrs by MS/MS analysis; assay type: ADME, cell-based; conditions: BLD = below limit of detection; method in brief: as §1
[18] = test system: Human immunodeficiency virus 1; assay: Antiviral activity against HIV1 subtype B isolate 96USHIPS7 infected in human PBMC after 48 to 72 hrs by MTS assay; assay type: functional, organism-based; conditions: Human immunodeficiency virus 1, isolate 96USHIPS7; method in brief: as §3
[19] = test system: Human immunodeficiency virus 1; assay: Antiviral activity against HIV1 isolate JR-CSF infected in human PBMC after 48 to 72 hrs by MTS assay in presence of 15% human serum; assay type: functional; conditions: Human immunodeficiency virus 1, JRCSF ISOLATE; method in brief: as §5
[20] = test system: Human immunodeficiency virus 1; assay: Antiviral activity against HIV1 isolate JR-CSF infected in human MDM […] by MTS assay; assay type: functional; conditions: Human immunodeficiency virus 1, JRCSF ISOLATE
PBMC [21] = assay: Cellular uptake in PHA/IL-2-stimulated human PBMC at 0.1 uM assessed as TFV level after 24 hrs by MS/MS analysis; assay type: ADME, cell-based; conditions: BLD = below limit of detection; method in brief: as §4
[22] = test system: Human immunodeficiency virus 1; assay: Antiviral activity against HIV1 subtype B isolate 92TH014 infected in human MDM […] by MTS assay; assay type: functional, organism-based; conditions: Human immunodeficiency virus 1, isolate 92TH014
PBMC [23] = assay: Cellular uptake in PHA/IL-2-stimulated human PBMC at 1 uM assessed as TFV level after 24 hrs by MS/MS analysis; assay type: ADME, cell-based; method in brief: as §2
PBMC [24] = assay: Cellular uptake in PHA/IL-2-stimulated human PBMC at 0.01 uM assessed as TFV level after 24 hrs by MS/MS analysis; assay type: ADME, cell-based; conditions: BLD = below limit of detection; method in brief: as §4

**Q.** Which Drug uptake (PBMC [1]) does the source give for C[C@H](Cn1cnc2c(N)ncnc21)OCP(=O)(O)O [TENOFOVIR ANHYDROUS] here?
**A.** 0.11 pmol/10^6 cells

**Q.** And the Drug uptake (PBMC [2])?
**A.** BLD

**Q.** And the Drug uptake (PBMC [3])?
**A.** Not Active

**Q.** Which results are given for CCCCCCCCCCCCCCCCOCCCOP(=O)(O)CO[C@H](C)Cn1cnc2c(N)ncnc21 [TENOFOVIR EXALIDEX]?
**A.** EC50 [4]: 1.5 nM; Drug uptake (PBMC [5]): 0.07 pmol/10^6 cells; Drug uptake (PBMC [6]): BLD; EC50 [7]: 5 nM; EC50 [8]: 5 nM; EC50 [9]: 11 nM; EC50 [10]: 3.1 nM; Drug uptake (PBMC [11]): 0.25 pmol/10^6 cells; Drug uptake (PBMC [12]): 0.07 pmol/10^6 cells; EC50 [13]: 53 nM; EC50 [14]: 1.5 nM; Drug uptake (PBMC [15]): 0.05 pmol/10^6 cells; EC50 [16]: 4.6 nM; Drug uptake (PBMC [17]): BLD; EC50 [18]: 1.5 nM; EC50 [19]: 6.4 nM; EC50 [20]: 3.1 nM; Drug uptake (PBMC [21]): BLD; EC50 [22]: 3.1 nM; Drug uptake (PBMC [23]): 0.56 pmol/10^6 cells; Drug uptake (PBMC [24]): BLD

Source: ChEMBL document CHEMBL1629690, “Development of hexadecyloxypropyl tenofovir (CMX157) for treatment of infection caused by wild-type and nucleoside/nucleotide-resistant HIV” (Antimicrob Agents Chemother, 2010)
